# From PubChem BioAssay
# ABHD5 PLIN5 PPI: ABHD5-PLIN5 interaction inhibitors, primary screen, cell lysate, split luciferase complementation, luminescence; 360,000 tested, 0.78% active; Perilipin-5 (Homo sapiens) + 1-acylglycerol-3-phosphate O-acyltransferase ABHD5 (Homo …; inhibition, % at 4 µM; Split G. princeps luciferase complementation, 4 h;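 active means inhibition above the mean inhibition across every tested compound plus 3 SD, cut at about 22% in these data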;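 further: 0% = DMSO only wells and the 100% control is not disclosed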
# GRK2 aptamer HTS: compounds blocking aptamer binding on GRK2 – biochemical, human GRK2, bead flow cytometry, HTS, primary screen. Beta-adrenergic receptor kinase 1 (Homo sapiens), P25098. FAM-aptamer displacement from GRK2. inhibition of aptamer binding, % at 10 µM. 330,000 tested, 0.59% active;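 active means inhibition of aptamer binding above 40%, roughly 3 SD of noise, on plates passing a quality check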;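 further: median bead fluorescence of bound FAM aptamer so fluorescent compounds give negative values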
# NadD block: inhibitors of S. aureus NadD, primary screen, biochemical, colorimetric, uHTS. Nicotinate-nucleotide adenylyltransferase NadD (Staphylococcus aureus N315). purified NadD enzyme, colorimetric absorbance read-out. inhibition, % at 20 µM. 360,000 tested, 0.78% active; in the data active means inhibition above about 26%
# SENP1 inh: human SENP1 catalytic domain inhibitors, primary screen, biochemical, FRET, uHTS; inhibition, % at 10 µM; recombinant SENP1 catalytic domain, CyPet-SUMO1-YPet FRET cleavage; Sentrin-specific protease 1 (Homo sapiens), Q9P0U3; 360,000 tested, 0.21% active;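 active means inhibition at least 30% at 10 µM, raw YFP signal under a set limit, fluorescence ratio 0.5 to 1.5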;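 further: 0% = enzyme with DMSO and 100% = no enzyme wells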
# Target sequence (Q9P0U3 419-644 limits assumed): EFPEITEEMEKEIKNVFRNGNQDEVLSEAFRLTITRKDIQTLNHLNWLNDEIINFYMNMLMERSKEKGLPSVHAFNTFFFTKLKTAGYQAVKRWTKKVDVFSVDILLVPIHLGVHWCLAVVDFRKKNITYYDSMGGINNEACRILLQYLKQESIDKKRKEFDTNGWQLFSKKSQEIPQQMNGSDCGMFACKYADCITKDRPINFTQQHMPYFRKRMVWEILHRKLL
#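 material = recombinant human SENP1 catalytic domain, His6-tagged | quantity = 20 pM enzyme | reagent = 25 nM SUMO1 FRET substrate | compound dosing = 10 µM single point, 0.5% DMSO | timing = 50 min enzyme reaction, room temperature, light-protected | detection = FRET, CFP and YFP emission | control set = no-enzyme low, enzyme-DMSO high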
# B2AR ag: beta2AR agonists driving receptor internalization, primary screen, cell-based, FAP fluorogen, flow cytometry; response, % (concentration not given with the values); 340,000 tested, 0.43% active; Am2.2-beta2AR cells; Beta-2 adrenergic receptor (Homo sapiens), P07550; AID 504454, 2011;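 active means response above a set limit, near 3 SD of response in nonfluorescent compounds, cut at about 42% in these data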
# Target sequence (P07550 whole entry, looked up): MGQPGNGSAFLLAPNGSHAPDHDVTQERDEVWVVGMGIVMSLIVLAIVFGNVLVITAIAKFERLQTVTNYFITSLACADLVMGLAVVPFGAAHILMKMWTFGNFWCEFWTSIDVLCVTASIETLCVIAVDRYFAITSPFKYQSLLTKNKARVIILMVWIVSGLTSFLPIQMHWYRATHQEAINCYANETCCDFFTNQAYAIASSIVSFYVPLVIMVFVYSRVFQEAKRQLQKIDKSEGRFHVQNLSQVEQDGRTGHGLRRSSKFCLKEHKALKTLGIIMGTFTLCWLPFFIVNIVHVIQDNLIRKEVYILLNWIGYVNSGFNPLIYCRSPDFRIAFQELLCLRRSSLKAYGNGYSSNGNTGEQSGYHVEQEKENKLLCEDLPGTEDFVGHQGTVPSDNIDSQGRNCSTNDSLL
# GRK2 inh confirm: GRK2 aptamer-displacing inhibitors, retest, confirmation, biochemical, cherry pick 1, bead flow cytometry | shares compounds with GRK2 aptamer HTS | 2,000 tested, 4% active | bead-bound GRK2, FAM-aptamer displacement | aptamer displacement, % at 10 µM;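 active means aptamer displacement above 40%, near three times the noise of non-fluorescent compounds, on plates passing quality checks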;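 further: negative values mostly reflect intrinsic compound fluorescence rather than true enhancement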
# Aptamer quench: fluorescent aptamer quenching in GRK2 counter-screen dose response. fluorescence change (kMESF span), kMESF (test concentration not listed). shares compounds with GRK2 aptamer HTS. 110 tested, under 10 active. Fluorescent RNA aptamer beads, flow cytometry; active compounds read high;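 active means compounds whose bead fluorescence drops by more than 37 kMESF across the dose range, marking them as dye quenchers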
# FAM quench CP1: quenches fluorescent RNA aptamer, GRK2 hit artifact; shares compounds with GRK2 aptamer HTS; Carboxyfluorescein RNA aptamer on beads, flow cytometry quenching; active compounds read low; fluorescence response (% of DMSO), % at 10 µM; 2,000 tested, under 10 active; AID 504580;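 active means compounds that quench the bead-bound fluorescent RNA probe, cutting fluorescence to under half of the solvent control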;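 further: counterscreen run without GRK2 so only probe quenching by compound is measured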
# GRK2 confirm 2: GRK2 aptamer-displacing inhibitors, hit retest, confirmation, biochemical, cherry pick 2, bead flow cytometry; shares compounds with GRK2 aptamer HTS; bead-bound GRK2, FAM-aptamer displacement; inhibition of aptamer binding, % at 10 µM; 360 tested, under 10 active; AID 504782, 2011;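 active means inhibition of aptamer binding above 40%, about triple the noise seen with nonglowing compounds, on plates passing quality control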;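 further: negative values mostly come from compounds that fluoresce themselves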
# FAM quench CP2: quenches fluorescent RNA aptamer, GRK2 hit artifact. shares compounds with GRK2 aptamer HTS. 360 tested, under 10 active. fluorescence response vs DMSO, % at 10 µM. carboxyfluorescein RNA aptamer beads, flow cytometry quenching; active compounds read low;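 active means response vs DMSO under 50%, meaning signal dropped by over half, treated as fluorescence quencher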;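 further: labelled aptamer on streptavidin beads without GRK2 as a quench counter-screen; 100% = bead fluorescence of DMSO wells and lower means quenching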
# ABHD5-PLIN5 conf: ABHD5-PLIN5 interaction inhibitors, confirmation, biochemical, luminescence; shares compounds with ABHD5 PLIN5 PPI; inhibition, % at 4 µM; 2,200 tested, 67% active; in the data active means inhibition above about 23%;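 further: 0% = DMSO vehicle wells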
# HNF4 split-luc: HNF4 dimerization inhibitors, counter-screen for ABHD5-PLIN5 interaction inhibitor project, biochemical, split-luciferase complementation, luminescence. shares compounds with ABHD5 PLIN5 PPI. inhibition, % at 4 µM. 2,200 tested, 77% active. AID 651674, 2012;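 active means mean inhibition across replicate wells exceeding the computed hit threshold, cut at about 13% in these data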;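 further: light from luciferase halves that rejoin when HNF4 fusion proteins dimerize; 0% = DMSO only wells and the 100% control is not given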
# * hit, by the source's call; x = no result given. Most compounds without a hit are left out; they make up all but 2.5% or so of the library.
SMILES,ABHD5 PLIN5 PPI,GRK2 aptamer HTS,NadD block,SENP1 inh,B2AR ag,GRK2 inh confirm,FAM quench CP1,others
O=C(c1ccc(Cl)cc1)C1C2C(=O)N(c3ccccc3)C(=O)C2C2CCCN21 (centres undefined),4,x,2,-19,5,x,x,
COC(=O)c1c(C)nc(C)c(C(=O)OC)c1-c1ccc(OC)c(OC)c1,-3,54*,-3,0,1,-4,100,
CSc1ccc(C(=O)C2CCCN(C(=O)CCCn3cncn3)C2)cc1 (centres undefined),4,76*,-3,2,7,6,96,
O=C1c2ccccc2C(O)(c2ccccc2)N1C1CC1 (centres undefined),5,0,-3,0,5,x,x,
CC(C)c1ccc(NC(=S)NCc2cccs2)cc1,-3,0,-2,3,-18,x,x,
CCCCCCCC[n+]1cccc(C(=O)N(CC)CC)c1,1,6,-2,2,-6,x,x,
CC(C)C(c1nnnn1C(C)(C)C)N1CCOCC1 (centres undefined),6,47*,-1,0,-1,-4,96,
Cc1nc(NC(=O)c2ccccc2)sc1-c1csc(Nc2ccc(Cl)cc2Cl)n1,x,3,x,x,x,x,x,
COc1cc(Cl)c(C)cc1NC(=O)CCN1C(=O)NC(C)(C)C1=O,-3,x,-6,3,-1,x,x,
CC(C)c1ccc(C(=O)N2CCN(c3cnn(C)c(=O)c3Cl)CC2)cc1,-2,1,3,2,2,x,x,
O=C(Nc1nnc(SCCC2OCCO2)s1)C1CC(=O)N(c2ccc(F)cc2)C1 (centres undefined),-6,4,5,0,-8,x,x,
CCCN(CCC)Cc1cc(=O)oc2cc(C)c(C)cc12,9,x,-2,-4,x,x,x,
Cc1ccc(S(=O)(=O)N2C[C@H]3[C@H]4C(=O)N(Cc5ccccc5)C(=O)[C@H]4CC(=O)[C@H]3[C@@H]2c2cccc3ccccc23)cc1,-7,x,6,-22,x,x,x,
N=C1/C(=C/c2ccco2)C(=O)N=C2SC(CC(=O)N3CCCC3)=NN12,7,46*,0,-6,5,14,96,
Cc1ccc(NC(=O)C2CCC(CNC(=O)[C@@H]3Cc4ccccc4CN3)CC2)c(C)c1 (some centres undefined),10,1,-8,1,9,x,x,
O=C1COc2ccc(C(=O)COC(=O)/C=C/c3ccc(Br)o3)cc2N1,5,57*,25,-14,13,2,93,
CCOC(=O)c1cc2c(C)n(-c3ccc(N(C)C)cc3)c(C)c2cc(C(=O)OCC)c1=O,2,69*,7,7,-4,0,103,
CC1(C)N=C(SCC(=O)Nc2ccc(Cl)cc2)C(c2ccc(Cl)cc2)=N1,-22,33,5,4,2,-3,95,
Cc1cc(C)cc(OCC(=O)OCC(=O)c2cc(C)n(C3CC3)c2C)c1,16,39,-3,0,-1,7,101,
O=C(NC1CC1)C1CCN(Cc2cnn(-c3ccccc3)c2-n2cccc2)CC1,2,0,3,-4,2,x,x,
CCOC(=O)C1=C(CS(=O)(=O)c2ccccc2)NC(=O)NC1c1ccc(OC)c(OC)c1 (centres undefined),1,40,0,0,-3,1,101,
CCC(CC)=NNc1ccc([N+](=O)[O-])cc1[N+](=O)[O-],6,61*,-2,3,2,2,94,
COc1ccc(CNCCC(c2ccccc2)c2ccc(OC(C)C)cc2)cc1OC (centres undefined),8,0,-3,2,35,x,x,
CCCC[N+](C)(C)CCC(=O)NC(C)(C)CS(=O)(=O)[O-],0,40,-9,4,3,27,103,Aptamer quench=-236
COc1ccccc1NC(=O)N1CCC(c2nc3cc(C)c(C)cc3[nH]2)CC1,0,25,5,2,11,0,97,
SMILES,ABHD5 PLIN5 PPI,GRK2 aptamer HTS,NadD block,SENP1 inh,B2AR ag,GRK2 inh confirm,FAM quench CP1,others
O=C(NC1CCCC1)c1cccc2c1C(=O)c1ccc(/C=C/c3ccccc3)cc1S2(=O)=O,5,0,25,-35,4,x,x,
Cn1c(SCc2cccc(F)c2)nnc1-c1ccccn1,2,58*,-2,2,-17,-2,100,
C=CCc1c(C)nc(-c2ccccc2)nc1Nc1ccc(O)cc1,-7,100*,-1,3,0,x,x,GRK2 confirm 2=-7;FAM quench CP2=100
COc1ccc(NC(=S)NCc2cccs2)cc1,3,62*,3,0,-2,0,110,
COc1ccc(S(=O)(=O)N(CC(C)C)C2CCS(=O)(=O)C2)cc1OC (centres undefined),-6,0,2,2,2,x,x,
O=C(O)CC/C(=C\c1ccc(N2CCCC2)c([N+](=O)[O-])c1)c1nc2ccccc2s1,-2,71*,25,0,-5,-5,100,
N#Cc1ccc(/C=C/C(=O)c2ccccc2)cc1,83*,51*,-9,1,19,2,97,ABHD5-PLIN5 conf=100*;HNF4 split-luc=105*
CSc1ccc(/C=C/C(=O)c2ccc(NC(C)=O)cc2)cc1,25*,88*,-8,7,1,-4,96,ABHD5-PLIN5 conf=52*;HNF4 split-luc=41*
O=C(CNc1cccc(F)c1)N1CCc2ccccc2C1,7,51*,-3,0,-2,x,x,GRK2 confirm 2=25;FAM quench CP2=102
O=C(NC1CCCc2ccccc21)C1CCN(c2nnc(-n3cccc3)s2)CC1 (centres undefined),3,0,12,0,-15,-3,98,
O=C(Nc1ccc(Cl)c([N+](=O)[O-])c1)Nc1nc2ccccc2s1,x,5,x,x,x,x,x,
